Where two headings read alike, the source gives them in different places. Values belong to the molecule of their own block, whether it stands above or below them.
Assays:
[1] = LogD by shake-flask method with 18F-labeled tracers; assay type: physicochemical; conditions: pH 7.4
GluN2B subunit [2] = molecular target: GluN2B subunit (Rattus norvegicus, UniProt P35439+Q00960); assay: In vitro autoradiography in rat brain sections; assay type: binding
[3] = Radiometabolite analysis in mice; assay type: in vivo; conditions: ICR mice, 15 min post injection, n = 2
In short: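 Female CD1 (ICR) mice (8 weeks, 23–27 g) received tracer IV via tail vein and were killed at 15 min. Plasma was deproteinized with ice-cold CH3CN, and brain was homogenized in ice-cold CH3CN, with repeated centrifugation at 4 °C. Supernatants were spiked with unlabelled reference and run on C18 radioHPLC (CH3CN/H2O 55/45, 5 mL/min). Fractions were gamma-counted; parent % = parent counts/total counts × 100.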

[4] = Whole body ex vivo biodistribution in mice
In short: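 Female CD1 (ICR) mice (8 weeks, 23–27 g) were injected via tail vein with tracer, 740 kBq/100 μL saline containing 5% ethanol. Animals were killed at 2, 10, 30 and 60 min. Organs were removed, weighed and gamma-counted. %ID/g of wet tissue (stomach as %ID/organ) was calculated against diluted aliquots of the injected dose, with decay correction.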

GluN2B subunit [5] = assay: In vitro autoradiography in NHP brain sections; assay type: binding; conditions: self-blocking 13 10 μM
In short: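 Brain sections (20 μm) preincubated 20 min in 50 mM Tris-HCl pH 7.4 at room temperature, then incubated 60 min at room temperature with 18F-labelled test compound (37 kBq/mL, 1.58 nM). Self-block: 30 min pretreatment with unlabelled test compound (10 μM, 0.1% DMSO, 1% ethanol in buffer), then cold-buffer wash. Washed, dried, exposed to imaging plates overnight. Regional signal (gray value/unit area) expressed as a ratio to forebrain white matter.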

[6] = system: GluN1/GluN2A/GluN2A (2A/2A); assay: Inhibition of diheteromeric 2A/2A receptors; assay type: cell-based; conditions: wild-type 2A/2A, 1 μM compound
In short: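 Xenopus laevis stage VI oocytes injected with 5–10 ng receptor cRNA and kept at 15 °C in Barth's medium. Two-electrode voltage clamp run 2–7 days later at room temperature, holding −40 mV, in 90 mM NaCl, 1 KCl, 10 HEPES, 0.5 BaCl2, 0.01 EDTA, pH 7.4. Test compound (20 mM DMSO stock; final DMSO 0.05–0.5%) co-applied with 100 μM glutamate/100 μM glycine. Response given as % of response to agonists alone.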

[7] = molecular target: human GluN1/GluN2B receptors (Homo sapiens, UniProt Q05586+Q13224); assay type: cell-based; conditions: for %control at 1 μM, mean (99% CI), GluN2B: 1 μM compound, percent of maximal response to 100 μM glutamate/glycine; for IC50: n = 6−12
[8] = rat, self-blocking 13 10 μM, n = 3
[9] = remained high until 10 min post injection
[10] = IC50, mean, 100 μM glutamate/glycine coapplied with increasing concentrations
[11] = pIC50, mean (95% CI), 100 μM glutamate/glycine

GluN2B subunit (Rattus norvegicus, UniProt P35439+Q00960), sequence (Q00960 27-1482, other chains not shown): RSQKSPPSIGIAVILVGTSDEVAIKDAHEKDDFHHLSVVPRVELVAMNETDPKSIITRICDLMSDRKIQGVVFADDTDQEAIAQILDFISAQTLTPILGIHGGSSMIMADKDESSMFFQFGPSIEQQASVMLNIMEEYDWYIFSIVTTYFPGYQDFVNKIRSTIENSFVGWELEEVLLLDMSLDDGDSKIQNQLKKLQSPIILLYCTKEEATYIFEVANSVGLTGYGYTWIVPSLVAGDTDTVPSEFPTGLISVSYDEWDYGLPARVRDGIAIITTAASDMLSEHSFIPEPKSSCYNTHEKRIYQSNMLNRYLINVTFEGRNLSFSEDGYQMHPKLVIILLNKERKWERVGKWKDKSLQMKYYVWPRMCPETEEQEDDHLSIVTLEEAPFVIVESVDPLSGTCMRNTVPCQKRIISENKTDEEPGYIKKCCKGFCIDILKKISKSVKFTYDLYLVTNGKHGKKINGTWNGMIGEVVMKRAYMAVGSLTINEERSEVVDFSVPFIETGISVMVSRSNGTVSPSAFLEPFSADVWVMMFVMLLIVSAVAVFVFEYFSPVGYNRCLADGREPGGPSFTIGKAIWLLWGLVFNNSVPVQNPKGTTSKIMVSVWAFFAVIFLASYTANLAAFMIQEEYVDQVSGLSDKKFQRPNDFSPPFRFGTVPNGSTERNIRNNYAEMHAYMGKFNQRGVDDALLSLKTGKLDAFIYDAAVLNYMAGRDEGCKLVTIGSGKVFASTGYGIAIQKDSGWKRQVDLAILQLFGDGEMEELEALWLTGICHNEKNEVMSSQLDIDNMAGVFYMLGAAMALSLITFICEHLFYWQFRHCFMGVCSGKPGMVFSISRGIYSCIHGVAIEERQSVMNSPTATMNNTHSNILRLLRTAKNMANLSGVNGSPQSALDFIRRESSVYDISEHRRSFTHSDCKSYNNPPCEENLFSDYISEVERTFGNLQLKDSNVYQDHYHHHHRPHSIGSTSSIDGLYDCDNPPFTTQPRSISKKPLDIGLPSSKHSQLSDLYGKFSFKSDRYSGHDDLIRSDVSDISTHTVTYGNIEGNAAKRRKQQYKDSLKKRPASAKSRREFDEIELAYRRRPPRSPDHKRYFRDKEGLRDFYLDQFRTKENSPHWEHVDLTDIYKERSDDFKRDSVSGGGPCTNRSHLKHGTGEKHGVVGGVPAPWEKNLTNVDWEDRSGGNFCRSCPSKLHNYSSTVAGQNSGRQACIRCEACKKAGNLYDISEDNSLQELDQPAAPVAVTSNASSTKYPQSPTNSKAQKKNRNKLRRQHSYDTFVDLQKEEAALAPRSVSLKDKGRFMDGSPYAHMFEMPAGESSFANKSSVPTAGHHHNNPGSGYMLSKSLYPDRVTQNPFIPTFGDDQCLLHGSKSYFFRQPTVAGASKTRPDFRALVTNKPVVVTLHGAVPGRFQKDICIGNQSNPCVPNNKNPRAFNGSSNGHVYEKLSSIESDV
human GluN1/GluN2B receptors, sequence (Q13224 27-1484, other chains not shown): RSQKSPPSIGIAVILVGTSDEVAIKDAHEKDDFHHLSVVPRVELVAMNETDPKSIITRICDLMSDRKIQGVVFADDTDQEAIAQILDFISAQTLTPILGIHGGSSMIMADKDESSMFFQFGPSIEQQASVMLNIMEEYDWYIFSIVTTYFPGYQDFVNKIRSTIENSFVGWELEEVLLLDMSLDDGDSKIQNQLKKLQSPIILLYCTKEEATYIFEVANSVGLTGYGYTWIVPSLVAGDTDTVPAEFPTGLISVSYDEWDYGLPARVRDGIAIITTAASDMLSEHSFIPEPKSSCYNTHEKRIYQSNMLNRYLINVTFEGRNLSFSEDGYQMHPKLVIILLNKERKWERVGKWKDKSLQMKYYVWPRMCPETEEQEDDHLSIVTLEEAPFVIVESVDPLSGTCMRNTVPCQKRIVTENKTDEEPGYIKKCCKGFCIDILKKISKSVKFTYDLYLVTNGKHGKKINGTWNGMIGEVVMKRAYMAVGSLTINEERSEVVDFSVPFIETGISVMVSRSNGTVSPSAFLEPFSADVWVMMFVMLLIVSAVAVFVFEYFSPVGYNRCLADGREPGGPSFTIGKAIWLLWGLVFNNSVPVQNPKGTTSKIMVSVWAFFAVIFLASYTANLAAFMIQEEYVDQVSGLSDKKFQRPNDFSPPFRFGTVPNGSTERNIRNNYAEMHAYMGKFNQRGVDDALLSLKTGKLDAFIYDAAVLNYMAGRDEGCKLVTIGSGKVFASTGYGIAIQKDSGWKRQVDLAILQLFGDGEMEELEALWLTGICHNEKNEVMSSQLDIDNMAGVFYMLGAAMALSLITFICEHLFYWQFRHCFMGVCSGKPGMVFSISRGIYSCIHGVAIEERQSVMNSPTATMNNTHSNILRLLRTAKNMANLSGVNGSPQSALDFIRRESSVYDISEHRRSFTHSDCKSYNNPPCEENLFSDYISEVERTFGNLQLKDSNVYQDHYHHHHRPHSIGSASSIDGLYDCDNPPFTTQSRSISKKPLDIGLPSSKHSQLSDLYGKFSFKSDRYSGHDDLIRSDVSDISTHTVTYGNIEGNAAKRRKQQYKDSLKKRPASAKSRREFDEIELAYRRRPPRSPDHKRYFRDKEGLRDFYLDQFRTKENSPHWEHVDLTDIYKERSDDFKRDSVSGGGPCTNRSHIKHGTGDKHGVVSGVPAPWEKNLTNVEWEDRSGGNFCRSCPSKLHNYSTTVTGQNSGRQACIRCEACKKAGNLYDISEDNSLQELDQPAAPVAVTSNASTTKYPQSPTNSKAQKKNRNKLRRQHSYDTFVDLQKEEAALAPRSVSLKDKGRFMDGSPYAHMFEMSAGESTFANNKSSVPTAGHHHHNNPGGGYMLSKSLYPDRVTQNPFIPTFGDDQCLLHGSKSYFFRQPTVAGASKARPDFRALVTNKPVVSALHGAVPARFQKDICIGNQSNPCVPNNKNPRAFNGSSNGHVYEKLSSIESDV

- logD [1]: 2.89
- reduction of uptake by self-blocking (GluN2B subunit [2]; rat brain sections, cold compound 13 10 μM): ~ 90%
- specific binding, frontal cortex (GluN2B subunit [2]; [8]): 94%
- specific binding, hippocampus (GluN2B subunit [2]; [8]): 94%
- specific binding, striatum (GluN2B subunit [2]; [8]): 92%
- specific binding, thalamus (GluN2B subunit [2]; [8]): 88%
- parent fraction in brain [3]: 56.6%
- parent fraction in liver [3]: 5.1%
- parent fraction in plasma [3]: 11.8%
- bone uptake [4]: < 2 %ID/g
- initial uptake in heart, lung, kidney, liver, and small intestine ([4]; 2 min postinjection): > 5 % ID/g
- uptake in heart, lung, kidney, spleen, pancreas, and muscle ([4]; 60 min postinjection): < 0.6 % ID/g
- brain uptake at 2 min (brain2min) ([4]; i.v., 2 min post injection): 3.60 % ID/g
- brain uptake at 10 min ([4]; i.v., 10 min post injection): 0.72 %ID/g
- brain uptake at 60 min ([4]; i.v., 60 min post injection): 0.018 % ID/g
- liver uptake [4, 9]: 20.84 % ID/g
- small intestine uptake [4, 9]: 39.15 % ID/g
- specific binding, caudate nucleus (GluN2B subunit [5]): 79%
- specific binding, entorhinal cortex (GluN2B subunit [5]): 89%
- specific binding, insular cortex (GluN2B subunit [5]): 82%
- specific binding, putamen (GluN2B subunit [5]): 73%
- specific binding, thalamus (GluN2B subunit [5]): 53%
- specific binding, hippocampus (GluN2B subunit [5]; n = 3): 87%
Structure (SMILES): COc1cnc(OCc2cn(-c3ccc([18F])c(C)c3)nn2)nc1 [[^18F]13, 2-((1-(4-[^18F]fluoro-3-methylphenyl)-1H-1,2,3-triazol-4-yl)methoxy)-5-methoxypyrimidine]

- sensitivity of 2A/2A responses [6]: insensitive
- logD [1]: 2.89 ± 0.037
- %control at 1 μM, mean (99% CI), GluN2B [7]: 17 (11, 23) %
Structure (SMILES): COc1cnc(OCc2cn(-c3ccc(F)c(C)c3)nn2)nc1 [Compound 13, 2-((1-(4-Fluoro-3-methylphenyl)-1H-1,2,3-triazol-4-yl)methoxy)-5-methoxypyrimidine]

- sensitivity of 2A/2A responses [6]: insensitive
- logD [1]: 3.14 ± 0.037
- %control at 1 μM, mean (99% CI), GluN2B [7]: 13 (7, 19) %
- IC50 [7, 10]: 19 nM
- IC50 [7, 11]: 19.1 nM
Structure (SMILES): COc1cnc(OCc2cn(-c3ccc(F)c(Br)c3)nn2)nc1 [Compound 11, 2-((1-(3-Bromo-4-fluorophenyl)-1H-1,2,3-triazol-4-yl)methoxy)-5-methoxypyrimidine]

- IC50 [7, 10]: 89 nM
- IC50 [7, 11]: 75.9 nM
Structure (SMILES): COc1cnc(OCc2cn(-c3ccc(C)c(F)c3)nn2)nc1 [Compound 14, 2-((1-(3-Fluoro-4-methylphenyl)-1H-1,2,3-triazol-4-yl)methoxy)-5-methoxypyrimidine]

- IC50 [7, 10]: 339 nM
- IC50 [7, 11]: 282 nM
Structure (SMILES): COc1cnc(OCc2cn(-c3ccc(Br)c(F)c3)nn2)nc1 [Compound 12, 2-((1-(4-Bromo-3-fluorophenyl)-1H-1,2,3-triazol-4-yl)methoxy)-5-methoxypyrimidine]
